One experiment concerns MCF7. As to the kind of experiment: Cytotoxicity against human MCF7 cells by SRB assay. The format is functional, cell-based. On the technique in general: The SRB assay estimates cell density from bound dye.
In another experiment the test system is HepG2. Briefly: Cytotoxicity against human HepG2 cells by SRB assay. The format is functional, cell-based.
In experiment [1] the test system is Radical scavenging activity. Briefly: Antioxidant activity assessed as DPPH free radical scavenging activity after 30 mins by spectrophotometry. It counts as functional. Put shortly:
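EC50, the amount giving half-maximal scavenging, was taken from serial dilutions (5–50 μg/ml) in DMSO run against DPPH in DMSO (6 mg/50 ml stock) to a 3 ml total. Incubated 30 min in the dark at room temperature, with a DMSO control and A517 read-out. Scavenging % = [1 − (A sample/A control)] × 100.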

For experiment [2], the system named is Radical scavenging activity. Briefly: Antioxidant activity assessed as DPPH free radical scavenging activity at 50 ug after 30 mins by spectrophotometry. The format is functional. Put shortly:
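Each sample (50 μg) dissolved in 1 ml DMSO; 250 μl added to 1 ml DPPH in DMSO (6 mg/50 ml), brought to 3 ml with DMSO. DMSO served as control. Vortexed, kept 30 min in the dark at room temperature, and absorbance read at 517 nm. Scavenging % = [1 − (A sample/A control)] × 100.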

The subject of the next experiment is Penicillium expansum. As to the kind of experiment: Antifungal activity against Penicillium expansum assessed as diameter of inhibition zone at 10 mg/ml after 24 hrs by cut-plug method. The format is functional. As to conditions: for zone of inhibition at 10000 µg/mL: read-out: DIZ. Put shortly:
(§1)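 Bacteria were maintained on nutrient agar and fungi on Sabouraud agar slopes. Testing used the cut-plug technique on nutrient agar, incubated at 30°C for 24 h, and inhibition zone diameters were measured in mm.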

Another experiment concerns Fusarium oxysporum. As to the kind of experiment: Antifungal activity against Fusarium oxysporum assessed as diameter of inhibition zone at 10 mg/ml after 24 hrs by cut-plug method. The format is functional. Summed up: as §1
The next experiment deals with Serratia. As to the kind of experiment: Antimicrobial activity against Serratia assessed as diameter of inhibition zone at 10 mg/ml after 24 hrs by cut-plug method. The format is functional. As to conditions: read-out: DIZ. Put shortly: as §1
The subject of the next experiment is Enterobacter cloacae. Briefly: Antimicrobial activity against Enterobacter cloaca assessed as diameter of inhibition zone at 10 mg/ml after 24 hrs by cut-plug method. It counts as functional. As to conditions: read-out: DIZ. Summed up: as §1
In a further experiment the test system is Escherichia coli. As to the kind of experiment: Antimicrobial activity against Escherichia coli assessed as diameter of inhibition zone at 10 mg/ml after 24 hrs by cut-plug method. As to conditions: read-out: DIZ. The format is functional. Summed up:
as §1

The next experiment relates to Bacillus. Briefly: Antimicrobial activity against Bacillus assessed as diameter of inhibition zone at 10 mg/ml after 24 hrs by cut-plug method. The format is functional. Summed up:
as §1

Each structure is given as a SMILES string. Converted amounts (≈) assume the structure as drawn. The source made the active and inactive calls. The rule behind the calls is not given here. Where only a bound is given, the exact number is not on record here.

Consider `Cc1ccc(-c2cc3ncc4c(-c5cccnc5)nn(-c5ccccc5)c4n3n2)cc1`, for which the figures for the IC50 with MCF7 and in the experiment on HepG2 were 10.5 µg/mL (≈ 26.1 µM) and 12.9 µg/mL (≈ 32.1 µM), respectively. Also, the EC50 (in general, the concentration that produces a half-maximal response) in experiment [1] came to 53.76 µg/mL (≈ 134 µM). The Activity in [2] stood at 39.6%.
As for `O=C(c1cccnc1)c1cc2c(-c3cccnc3)nn(-c3ccccc3)c2[nH]c1=O`, the “diameter of the inhibition zone (DIZ)” value in the experiment on Penicillium expansum, in the experiment on Fusarium oxysporum and with Bacillus was “inactive” throughout. The zone of inhibition at 10000 µg/mL is 12.5 mm in the experiment with Serratia, 11.5 mm in the experiment with Enterobacter cloacae and 10.5 mm in the experiment with Escherichia coli. The values for the concentration for half-maximal inhibition (IC50) in the experiment on MCF7 and in the experiment on HepG2 were 10.1 µg/mL (≈ 25.7 µM) and 11 µg/mL (≈ 28 µM), respectively. For the same molecule, in experiment [1], the EC50 is 38.64 µg/mL (≈ 98.2 µM). The Activity in [2] is 36%.
Consider `N#Cc1cc2c(-c3cccnc3)nn(-c3ccccc3)c2[nH]c1=S`, for which the IC50 (in general, the concentration that gives 50% inhibition) in the experiment with MCF7 came out at 2.7 µg/mL (≈ 8.2 µM); with HepG2, 3.9 µg/mL (≈ 11.8 µM). The EC50 in experiment [1] was 92.85 µg/mL (≈ 282 µM). In [2], the Activity was determined as 17%.
Consider `Cc1ccc(C(=O)c2cc3c(-c4cccnc4)nn(-c4ccccc4)c3[nH]c2=O)cc1`, for which the zone of inhibition at 10000 µg/mL was 10 mm in the experiment on Penicillium expansum, 17 mm with Serratia, 12.5 mm with Enterobacter cloacae and 17 mm in the experiment with Escherichia coli. Also, the “diameter of the inhibition zone (DIZ)” value in the experiment with Fusarium oxysporum and in the experiment on Bacillus was “inactive” each time. For the same molecule, the half-inhibitory concentration (IC50) in the experiment with MCF7 was 9.9 µg/mL (≈ 24.4 µM); in the experiment with HepG2 it was 8.85 µg/mL (≈ 21.8 µM). Moreover, in experiment [1], the EC50 was 54.76 µg/mL (≈ 135 µM). The Activity in experiment [2] turned out to be 38.9%.
Take `O=C(c1ccc(F)cc1)c1cc2c(-c3cccnc3)nn(-c3ccccc3)c2[nH]c1=O`: the “diameter of the inhibition zone (DIZ)” value in the experiment with Penicillium expansum, with Fusarium oxysporum and in the experiment on Bacillus was “inactive” each time. Further, the zone of inhibition at 10000 µg/mL is 17.5 mm in the experiment on Serratia, 21 mm in the experiment on Enterobacter cloacae and 15 mm with Escherichia coli. In addition, the values for the 50% inhibitory concentration (IC50) in the experiment with MCF7 and in the experiment with HepG2 were 8.7 µg/mL (≈ 21.2 µM) and 7.8 µg/mL (≈ 19 µM), respectively. Moreover, the EC50 in experiment [1] is 4.21 µg/mL (≈ 10.3 µM). In experiment [2], the Activity was 72.3%.
For `c1ccc(-c2cc3ncc4c(-c5cccnc5)nn(-c5ccccc5)c4n3n2)cc1`, the IC50 with MCF7 stood at 15.9 µg/mL (≈ 40.9 µM); in the experiment on HepG2 it was 17.3 µg/mL (≈ 44.5 µM). Besides, in experiment [1], the 50% effective concentration (EC50) was greater than 100 µg/mL. Also, the Activity in experiment [2] was determined as 9.47%.
For the molecule `COc1cccc2c1C(=O)c1c(O)c3c(c(O)c1C2=O)C[C@@](O)(C(=O)CO)C[C@@H]3O[C@H]1C[C@H](N)[C@H](O)[C@H](C)O1` [DOXORUBICIN], the IC50 with HepG2 is 3.1 µg/mL (≈ 5.7 µM).
Consider `O=C(N[C@H](CO)[C@H](O)c1ccc([N+](=O)[O-])cc1)C(Cl)Cl` [CHLORAMPHENICOL], for which the zone of inhibition at 10000 µg/mL in the experiment on Penicillium expansum was found to be 10 mm; with Fusarium oxysporum (read-out: DIZ), 12 mm; in the experiment with Serratia, 25.8 mm; in the experiment with Enterobacter cloacae, 17 mm; with Escherichia coli it was 18 mm; in the experiment with Bacillus (read-out: DIZ), 21 mm.
As to `N#Cc1cc2c(-c3cccnc3)nn(-c3ccccc3)c2[nH]c1=O`, the IC50 was 3 µg/mL (≈ 9.57 µM) in the experiment on MCF7 and 3.3 µg/mL (≈ 10.5 µM) in the experiment on HepG2. For the same molecule, in experiment [1], the EC50 is greater than 100 µg/mL. In [2], the Activity was determined as 1.14%.
For `Clc1ccc(-c2cc3ncc4c(-c5cccnc5)nn(-c5ccccc5)c4n3n2)cc1` the same measures were 14.7 µg/mL (≈ 34.8 µM), 16.2 µg/mL (≈ 38.3 µM), 80.5 µg/mL (≈ 190 µM) and 29.4%.
In the case of `CCOC(=O)c1cc2c(-c3cccnc3)nn(-c3ccccc3)c2nc1-c1cccnc1`, the results for the IC50 with MCF7 and in the experiment with HepG2 were 6.9 µg/mL (≈ 16.4 µM) and 3.75 µg/mL (≈ 8.9 µM), respectively. Besides, the result in [2] was inactive.
As for `O=C(c1ccc(Cl)cc1)c1cc2c(-c3cccnc3)nn(-c3ccccc3)c2[nH]c1=O`, the “diameter of the inhibition zone (DIZ)” value with Penicillium expansum, with Fusarium oxysporum and with Bacillus was “inactive” each time. The zone of inhibition at 10000 µg/mL with Serratia was found to be 17 mm; in the experiment with Enterobacter cloacae, 19 mm; with Escherichia coli, 19 mm. Also, the IC50 in the experiment on MCF7 worked out at 6.45 µg/mL (≈ 15.1 µM); in the experiment on HepG2 it was 9 µg/mL (≈ 21.1 µM). For the same molecule, the EC50 in experiment [1] is 8.97 µg/mL (≈ 21 µM). Further, the Activity in experiment [2] is 63.6%.
Take `O=C1O[C@H]([C@@H](O)CO)C(O)=C1O` [ASCORBIC ACID]: the EC50 in experiment [1] was determined as 3.22 µg/mL (≈ 18.3 µM). Besides, the Activity in experiment [2] turned out to be 82.8%.
